Screening data deposited in PubChem by Johns Hopkins Ion Channel Center.
RGS4 block = human RGS4 inhibition; P49798; 310,000 compounds, 0.45% hits; B-score at 10 µM; HEK293 M3R/RGS4 inducible, Fluo-4 calcium flux; stronger effect = higher value; triggered by carbachol at its EC20;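 active = B-score, a plate-corrected calcium signal, over three deviations above library mean, with baseline fluorescence within five deviations of library mean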;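 note: RGS4 expression induced by doxycycline in cells with stable M3 receptor; B-score is computed from the integrated fluorescence ratio over baseline after carbachol; higher B-score means a larger calcium signal and so more RGS4 inhibition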
RGS4 pot = RGS4 potentiation or activation | HEK293 M3R/inducible RGS4, carbachol calcium flux Fluo4; stronger effect = lower value | B-score at 10 µM | 310,000 compounds, 0.92% hits | AID 463111;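 active = B-score of the integrated calcium signal more than 4 SD below the library mean, with starting fluorescence not abnormally high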;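 note: negative B-score means reduced calcium response which marks RGS4 activation or potentiation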
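Assay system: HEK293 FlpIn-TREx cells, stable M3R, doxycycline-inducible RGS4 / Probe or stimulus: carbachol, ECmax concentration / Times: overnight RGS4 induction, 30 min dye load 37 °C, 20 min compound RT / Signal: kinetic calcium fluorescence imaging with Fluo4-AM dye, 2 µM / Measure: Agonist-evoked peak-minus-minimum fluorescence over baseline, integrated ratio, B score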
MrgX1 ag = activates human MrgX1 receptor signaling | Q96LB2 | MrgX1-HEK293 cells, Fluo-4 calcium fluorescence, agonist mode; stronger effect = higher value | B-score at 10 µM | 310,000 compounds, 0.44% hits;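 active = calcium response B-score plate-corrected fluorescence ratio at least 3 library SD, with starting fluorescence B-score inside 5 SD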
Target sequence (Q96LB2 whole entry, looked up): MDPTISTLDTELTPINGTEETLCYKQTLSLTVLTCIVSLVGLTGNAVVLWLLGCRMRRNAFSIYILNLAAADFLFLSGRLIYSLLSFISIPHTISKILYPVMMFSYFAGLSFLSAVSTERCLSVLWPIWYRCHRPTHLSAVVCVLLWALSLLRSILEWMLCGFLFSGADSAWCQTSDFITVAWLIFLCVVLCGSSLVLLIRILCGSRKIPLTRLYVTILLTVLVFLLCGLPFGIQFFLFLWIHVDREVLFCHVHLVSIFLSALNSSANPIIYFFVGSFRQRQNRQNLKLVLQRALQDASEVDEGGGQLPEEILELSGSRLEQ
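Test system: HEK293 cells stably expressing human MrgX1 receptor; amount: 15,000 cells per well; doses: compound delivered in addition one of three; times: overnight plating before 1 h dye loading; detection: Fluo-4 NW calcium-flux fluorescence, kinetic read; read-out basis: B-scored fluorescence response ratio; controls: positive and negative controls per plate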
MrgX1 allo act = human MrgX1 positive allosteric modulation, primary screen; Q96LB2; MrgX1-HEK293, Fluo-4 calcium flux, FDSS; stronger effect = higher value; B-score at 10 µM; 310,000 compounds, 0.63% hits;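 active = plate-corrected calcium response at least 3 library SD above typical, normal starting fluorescence, not activating the receptor alone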;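 note: compound read alongside a low EC10 to EC30 dose of BAM8-22 agonist; peak minus trough fluorescence over baseline measured at the second addition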
MrgX1 antag = antagonists of human MrgX1 receptor; AID 588676; MRGX1-HEK293 calcium flux, Fluo-4, BAM8-22 antagonism; stronger effect = lower value; Q96LB2; B-score at 10 µM; 310,000 compounds, 1.3% hits;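 active = calcium-response B-score plate-corrected more than 3 library SD below zero, starting fluorescence within 5 deviations, no agonist response on first addition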;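 note: peak minus trough fluorescence over baseline after final BAM8-22 challenge near maximal dose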
An asterisk follows results filed as active; i = inactive; . = no result given. The list is not random: actives were taken first. Their share in the collection is about 3.5%.

SMILES	RGS4 block	RGS4 pot	MrgX1 ag	MrgX1 allo act	MrgX1 antag
CC12COC3(C(=O)Nc4ccccc4F)CC1CCC32C (configuration not stated)	i	i	i	i	i
CCN(CC)c1ccc(NC(=O)c2c(C)noc2C)cc1	i	i	i	i	i
C=CCNC(=O)/C(C#N)=C/c1c(N2CCN(c3ccc(OC)cc3)CC2)nc2c(C)cccn2c1=O	i	i	i	i	i
Cc1ccc(N(C(=O)c2csnn2)C(C(=O)NC(C)(C)C)c2cccnc2)cc1 (configuration not stated)	i	i	i	i	i
C=CCn1cnc2scc(-c3ccc(C)cc3)c2c1=O	i	i	i	i	i
CCOC(=O)c1cc2cc(OC)ccc2nc1C	i	i	i	i	i
CCCCCOc1ccc(NC(=O)C(=O)NCC2CCCN2CC)cc1 (configuration not stated)	i	i	i	i	-6.99*
COC(=O)[C@@]1(Cc2ccc(F)cc2)[C@H]2c3cc(C(=O)N(C)C)n(CCc4ccc(OC)c(Br)c4)c3C[C@H]2CN1C(=O)c1ccccc1	i	-7.21*	i	i	i
COc1ccccc1C1NC=C([N+](=O)[O-])C=C1[N+](=O)[O-] (configuration not stated)	i	i	28.7*	i	i
CN(C)c1nccc(N(Cc2ccccc2)Cc2ccccc2)c1C#N	i	-7.02*	i	i	i
Nc1ccc(N2C(=O)c3ccccc3C2=O)c(Cl)c1	.	.	i	i	i
CCc1ccc2nc(N3C(=O)C(O)=C(C(=O)c4ccco4)C3c3cccs3)sc2c1 (configuration not stated)	i	i	i	i	i
CCOC(=O)/C(C#N)=N/Nc1ccc(S(=O)(=O)N2CCc3ccccc32)cc1	i	i	i	i	-4.52*
Cc1csc(N/N=C/c2c(F)cccc2Cl)n1	i	i	i	9.76*	i
COc1ccc(CN2CCC(CO)(Cc3ccccc3C(F)(F)F)CC2)c(F)c1	i	-7.06*	i	i	i
CC(C)N1CCc2c(sc(NC(=S)NC(=O)c3ccccc3)c2C#N)C1	i	i	i	i	i
COc1ccc(/C=C2\SC(=S)N(NS(=O)(=O)c3ccc(C)cc3)C2=O)c(OC)c1	i	-8.19*	i	i	i
CCC(C)(C)c1ccc(OCCCC[n+]2cccc(C)c2C)c(C(C)(C)CC)c1	i	i	i	i	-5.34*
CCCc1cc(NCC2CCCO2)n2c(nc3ccccc32)c1C#N (configuration not stated)	i	i	i	i	i
CCOc1ccc(N2C(=O)/C(=C/c3cc(OC)c(OC)c(OC)c3)N(CC(=O)OC)C2=S)cc1	i	i	i	i	i
Cc1ccc(C2(CC(=O)O)CCOC(C)(C)C2)cc1 (configuration not stated)	i	i	i	i	i
O=C1CC(c2ccc(Cl)cc2)CC(O)=C1C=NCc1ccc(Cl)c(Cl)c1 (configuration not stated)	i	-7.95*	i	i	i
COC(=O)[C@H](Cc1ccccc1)NC(=O)c1ccc2ccccc2n1	i	i	i	i	i
COc1cccc(Nc2ncnc3onc(-c4ccccc4OC)c23)c1	i	i	i	i	i
CCc1oc(C(=O)OC)cc1CSC(=N)N	i	i	42.5*	i	i
CCOCCCNC(=O)c1ccc2c(=O)n(CCCOCC)c(=S)[nH]c2c1	i	i	i	12.9*	i
Cc1ccc(N(CC2CO2)S(=O)(=O)c2ccc([N+](=O)[O-])cc2)cc1 (configuration not stated)	i	i	i	7.39*	i
O=C(CC1(O)C(=O)Nc2ccccc21)c1cccc(Br)c1 (configuration not stated)	i	i	i	i	i
